Series [1] is described as follows: Inhibition of amyloid beta (1 to 42) aggregation in vitro cell-free polymerization assay.
The test system of series [2] is Escherichia coli BL21(DE3). Kind of series: Inhibition of amyloid beta (1 to 42) aggregation in Escherichia coli competent cells BL21 (DE3) at 200 uM after overnight incubation by Thioflavin-S steady-state fluorescence assay. The procedure, abridged:
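Aβ42 (extra N-terminal Met) expressed from pET28a in E. coli BL21(DE3). Cells grown in M9 minimal medium with 50 μg/mL kanamycin and 25 μM Th-S (final), IPTG-induced or not, with compound at 200 μM final in DMSO, overnight at 37 °C, 1400 rpm. Th-S read at ex 440 nm, em 460–600 nm. Amyloid band = induced minus noninduced spectrum, normalized to OD600.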

Series [3] deals with T1, Amyloid-beta precursor protein (Homo sapiens, UniProt P05067). Kind of series: Inhibition of amyloid beta (1 to 42) (unknown origin) aggregation at 200 uM after 48 hrs by Thioflavin-T fluorescence assay relative to control.
For series [4], the target named is T1, Amyloid-beta precursor protein. The series is described as follows: Inhibition of amyloid beta (1 to 42) (unknown origin) aggregation by Thioflavin-T fluorescence assay.
The nature of series [5]: n-octanol-water partition coefficient, log P of the compound. In kind it is physicochemical.
Series [6] has as its target T1, Amyloid-beta precursor protein. Kind of series: Inhibition of amyloid beta (1 to 42) (unknown origin) aggregation assessed as lag time at 200 uM in Escherichia coli BL21 (DE3) cells by Thioflavin-S staining time-course kinetics (reference value: 64.4 mins).
For series [7] the target is unchanged. Kind of series: Displacement of [3H]PIB from human amyloid beta (1 to 40) fibrils after 3 hrs by liquid scintillation counting. For orientation: Loss of bound radioactivity is the signal in a displacement assay; it reports binding, not function.
Series [8] has the same target. Kind of series: Inhibition of amyloid beta (1 to 42) (unknown origin) aggregation assessed as end-time for aggregation at 200 uM after 48 hrs by Thioflavin-T fluorescence assay.
Series [9] shares this target. The series is described as follows: Inhibition of amyloid beta (1 to 42) (unknown origin) aggregation assessed as apparent elongation constant at 200 uM after 48 hrs by Thioflavin-T fluorescence assay.
The target is the same in series [10]. Kind of series: Inhibition of recombinant amyloid beta (1 to 42) fibrils (unknown origin) by thioflavin-T fluorescence assay.
Series [11] shares this target. Kind of series: Inhibition of amyloid beta (1 to 42) (unknown origin) aggregation assessed as half life for aggregation at 200 uM by Thioflavin-S fluorescence assay.
Setting [12] is: n-octanol/water, read-out: logP.

pIC50, pKd: −log10 of the molar value.

T1 sequence (P05067 whole entry): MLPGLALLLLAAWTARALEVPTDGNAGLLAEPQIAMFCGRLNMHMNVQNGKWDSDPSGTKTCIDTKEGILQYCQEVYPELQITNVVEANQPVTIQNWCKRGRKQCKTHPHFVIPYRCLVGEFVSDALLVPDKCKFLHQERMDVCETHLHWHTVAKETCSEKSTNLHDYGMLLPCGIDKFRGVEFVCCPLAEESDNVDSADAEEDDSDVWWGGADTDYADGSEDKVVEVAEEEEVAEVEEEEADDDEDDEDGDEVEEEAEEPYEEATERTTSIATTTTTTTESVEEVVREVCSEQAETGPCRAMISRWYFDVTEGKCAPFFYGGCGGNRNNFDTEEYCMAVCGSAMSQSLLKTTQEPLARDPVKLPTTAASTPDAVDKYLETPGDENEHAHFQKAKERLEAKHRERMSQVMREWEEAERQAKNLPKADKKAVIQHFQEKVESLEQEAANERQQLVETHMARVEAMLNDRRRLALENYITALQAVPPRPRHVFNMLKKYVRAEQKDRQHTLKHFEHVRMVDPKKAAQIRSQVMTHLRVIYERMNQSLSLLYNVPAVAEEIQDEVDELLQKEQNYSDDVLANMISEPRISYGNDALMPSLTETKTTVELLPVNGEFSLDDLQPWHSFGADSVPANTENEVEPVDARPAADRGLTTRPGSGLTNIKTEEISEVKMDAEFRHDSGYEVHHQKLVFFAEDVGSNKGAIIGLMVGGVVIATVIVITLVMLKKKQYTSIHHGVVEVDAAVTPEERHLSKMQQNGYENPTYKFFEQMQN

Compound `O=c1c(O)c(-c2ccc(O)cc2)oc2cc(O)cc(O)c12` [KAEMPFEROL] showed a pIC50 in series [1] of 4.12.

In series [2], `COc1cccc(C=O)c1O` returned an inhibition of 18.5%.

In turn, `O=c1c(O)c(-c2ccccc2)oc2cc(O)cc(O)c12` [GALANGIN] gave a pIC50 in [1] of less than 3.30.

Consider `COc1ccc2[nH]cc(CCNC(C)=O)c2c1`, for which the inhibition in series [2] is 7.5%.

With `O=c1c(O)c(-c2ccc(O)c(O)c2)oc2cc(O)cc(O)c12` [QUERCETIN], the inhibition in series [2] is 81.3%; in series [3], 75.4%. Moreover, the pIC50 is 3.90 in series [4] and 4.82 in series [1]. In addition, in series [5] (octanol/water), the logP came out at 2.7. In addition, the Tlag in [6] was determined as 82.7 min.

In the case of `O=c1c(O)c(-c2ccccc2O)oc2cc(O)cc(O)c12` [DATISCETIN], the pIC50 in [1] was 4.26.

Regarding `O=c1c(O)c(-c2ccc(O)cc2O)oc2cc(O)cc(O)c12` [MORIN], in [1], the pIC50 was 4.52.

In the case of `O=C(/C=C/c1ccc(O)c(O)c1)O[C@H](Cc1ccc(O)c(O)c1)C(=O)O`, the inhibition in series [2] was determined as 5.5%.

Compound `CNc1ccc(-c2nc3ccc(O)cc3s2)cn1` gave a pKd in series [7] of 8.08. The logP in series [5] (setting [12]) came out at 2.7.

Take `O=c1cc(-c2ccc(O)cc2)oc2cc(O)cc(O)c12` [APIGENIN]: the TIME in [8] was determined as 8.85 h. The inhibition in series [2] came to 77.3%; in series [3], 52.7%. The values for the pIC50 in [4] and in series [10] were 3.75 and 4.41 to 4.64, respectively. Further, the Ke(app) in series [9] turned out to be 61.6 M⁻¹ s⁻¹. The logP in [5] (setting [12]) came out at 2.2. Moreover, the T1/2 in [11] amounted to 5.1 h. Further, in series [6], the Tlag was found to be 81.3 min.

As to `COc1cc(/C=C/C(=O)CC(=O)/C=C/c2ccc(O)c(OC)c2)ccc1O`, in series [2], the inhibition came to 37.8%.

For `O=C1c2c(O)cc(O)cc2O[C@H](c2cc(O)c(O)c(O)c2)[C@H]1O` [AMPELOPSIN], the pIC50 is 4.60 to 4.89 in series [4] and 4.60 in [1].

In general, pIC50 refers to the negative decadic logarithm of the IC50, by convention in mol/L. As a reminder, the inhibition is the change of the read-out against control, counted positive when it falls. Read a high inhibition as strong suppression. The logP is a log measure of how a compound divides between an organic and an aqueous phase. The pKd is the negative decadic logarithm of the Kd, by convention in mol/L. The low end stands for a large Kd, the high end for a small Kd.

For the origin of these results see ChEMBL document CHEMBL4052599, “Combined in Vitro Cell-Based/in Silico Screening of Naturally Occurring Flavonoids and Phenolic Compounds as Potential Anti-Alzheimer Drugs” (J Nat Prod, 2017).
